Compound activity: PubChem, several laboratories
Pf gamet viab – P. falciparum stage V gametocyte viability inhibition; 0.065% of 150,000 active; AID 743093; inhibition, % at 10.9 µM; P. falciparum stage V gametocytes, ATP luminescence, 24 h;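 active = inhibition above the mean plus 3 SD of compounds within the control limits, set per campaign, cut at about 38% in these data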;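 note: 0% = DMSO wells and 100% = medium only without gametocytes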
KCC2 mod – modulates chloride dependent transport by human KCC2; Q9H2X9; KCC2 cells, thallium flux FluoZin-2 fluorescence; B-score of Tl+ flux slope (higher = more flux/activation; lower = inhibition) at 10 µM; 2.2% of 190,000 active;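 active = thallium flux slope and its plate-corrected score both differing from the plate sample mean at a set confidence after two filtering rounds, in either direction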;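 note: slope of fluorescence scaled to starting intensity during 10 to 20 s after thallium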
WT yeast gro inh – growth inhibition of WT yeast, mitochondrial fusion screen. mitochondrial fusion phenotypic screen, WT strain. inhibition, % at 10 µM. 2.1% of 190,000 active; in the data active = inhibition above about 58%; tested in S. cerevisiae
bCat nuc transl – beta-catenin nuclear translocation modulation; AID 1665; nuclear translocation activity, % at 5 µM; HeLa beta-catenin nuclear translocation, immunofluorescence imaging; 0.3% of 190,000 active;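 active = nuclear translocation activity above 50% at 5 µM, with a well cell count of 50 or more; inconclusive = wells under 50 cells across six images, flagged as toxic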;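 note: per-cell ratio of nuclear to cytoplasmic median beta-catenin stain intensity; plate controls were DMSO negative control for no effect and GSK-3 inhibitor IX positive control for full effect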
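assay system = human HeLa cells, endogenous beta-catenin | times = compound treatment 24 h, 37°C, 5% CO2 | detection = Anti-beta-catenin immunofluorescence on PFA-fixed, Triton-permeabilized cells, DAPI nuclei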
MT stabilizer – microtubule stabilization, imaging screen | 0.83% of 200,000 active | % tubulin-high responders, % at 10 µM | HeLa tubulin immunostaining HCS, 24 h; share of cells brighter than vehicle mean+2SD | AID 2205;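 active = plate Z-score above 3 for both tubulin-high and condensed-nucleus cell shares, with cell loss under 80%, at 10 µM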;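 note: anti alpha tubulin signal scored within the nucleus-defined area of each cell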
KCC2 sec1 – confirmation of human KCC2 transport modulators; shares compounds with KCC2 mod; HEK293-KCC2, thallium flux, FluoZin2 fluorescence; stronger effect = higher value; normalised thallium flux (F/F0 slope) at 10 µM; 15% of 3,700 active; AID 1713;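 active = thallium flux slope above the same plate's solvent-only control mean plus 3 SD; inconclusive = the two replicate wells disagree; inactive = no significant difference from solvent-only control wells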
KCC2 bumet counter – bumetanide-insensitive thallium flux in KCC2 cells with ouabain, counter-screen. shares compounds with KCC2 mod. HEK293-KCC2 + bumetanide/ouabain, thallium flux FluoZin2; stronger effect = higher value. normalized thallium flux at 10 µM. 49% of 3,700 active. AID 1714;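 active = thallium entry rate above the same plate's blocked-transporter control wells by more than 3 SD; inconclusive = the two repeat wells disagree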;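 note: raw slope of fluorescence over initial fluorescence between 10 and 20 s after thallium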
KCC2 sec2 – confirmation of human KCC2 transport modulators. shares compounds with KCC2 mod. HEK293-KCC2, thallium flux FluoZin2 fluorescence; actives lie on both sides; F/F0 rise rate, 10–20 s post-thallium. normalized thallium flux at 10 µM. 23% of 3,700 active. AID 1715;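 active = thallium flux slope more than 3 SD above or below the plate's solvent-only control mean, mostly below; inconclusive = the two repeat wells disagreed; inactive = no significant shift from solvent-only controls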;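 note: raw slope with 0.1% DMSO as baseline and bumetanide as block control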
HEK counter1 – parental HEK flux effect, counter-screen; shares compounds with KCC2 mod; HEK293 parental cells, thallium flux FluoZin2, ouabain; baseline-ratio fluorescence slope, 10–20 s after thallium; thallium flux rate (normalised fluorescence) at 10 µM; 46% of 3,700 active;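 active = thallium flux rate significantly above the same plate's solvent-only control wells, beyond their mean plus 3 SD; inconclusive = the two replicate wells gave conflicting results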
KCC2 ouabain – modulates human KCC2 on retest with ouabain; shares compounds with KCC2 mod; HEK293-KCC2, thallium flux FluoZin2 fluorescence; bidirectional: low = inhibitor, high = activator; raw Tl+ flux slope (below DMSO = inhibition, above = activation) at 10 µM; 48% of 3,700 active; AID 1717;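 active = thallium flux slope beyond 3 SD from same-plate DMSO control mean in most replicates, usually higher, sometimes lower; inconclusive = repeat tests gave conflicting results; inactive = no significant difference from controls in most replicates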;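 note: slope of initial-normalized fluorescence between seconds 10 and 20 after thallium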
HEK293 Tl flux2 – acts in parental HEK cells, second KCC2 counter-screen; 33% of 3,700 active; thallium flux slope at 10 µM; shares compounds with KCC2 mod; HEK293 parental, thallium flux FluoZin-2 fluorescence slope;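 active = thallium flux slope above the same plate's solvent-control mean plus 3 SD in both duplicate wells; inconclusive = duplicate wells that disagreed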;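 note: run without ouabain in cells lacking the KCC2 cotransporter; slope of fluorescence scaled to its starting value between 10 and 20 s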
The depositor's hits bear a star; ? = inconclusive; . = no result given. The list is not random: actives were taken first. Their share in the collection is about 4%.

SMILES	Pf gamet viab	KCC2 mod	WT yeast gro inh	bCat nuc transl	MT stabilizer	KCC2 sec1	KCC2 bumet counter	KCC2 sec2	HEK counter1	KCC2 ouabain	HEK293 Tl flux2
Brc1cccc(-c2cnc3n2CCCCC3)c1	-1	.	3	.	2	0.0093	0.0056	0.033	0.0038	0.019	0.011
CC(C)CCn1c(=S)[nH]c2ncccc2c1=O	.	51*	11	2	4	0.012*	0.08*	0.075*	0.067*	0.073*	0.059*
C=CCOc1ccc(C2NC(=S)NC(C)=C2C(=O)c2ccccc2)cc1OC (stereo not given)	9	-0.16	2	-2	4	.	.	.	.	.	.
O=C(Nc1nnc(-c2ccccn2)o1)c1cccc(Cl)c1	-14	11*	31	0	6	0.0066	0.015*	0.038	0.021*	0.027*	0.022*
O=C(NNC(=O)c1ccc(Oc2cc(Cl)cc(Cl)c2)o1)c1ccccc1	4	28*	.	0	.	0.014*	0.051*	0.03	0.02*	0.036*	0.012*
CC1CCN(C(=S)NC(=O)c2cccs2)CC1	-5	56*	33	-1	2	0.033*	0.083*	?	0.055*	0.069*	0.019*
O=C(O)CSc1nc2c(cnn2-c2ccccc2)c(=O)n1-c1ccc(Br)cc1	.	-5.6*	11	.	4	0.0055	0.0045	0.022*	?	0.011*	0.0097
C[C@H]1COC(=O)[C@H](Cc2ccc(F)cc2)C/C=C\C[C@H](CC(=O)NCCO)C(=O)N1	-6	.	.	.	.	.	.	.	.	.	.
Fc1ccc(CSc2nnc(-c3cnccn3)n2Cc2ccco2)cc1	4	-0.43	8	5	3	.	.	.	.	.	.
Cc1ccc(Nc2nc3ccccc3c(=O)s2)cc1	4	14*	18	0	1	0.011*	0.031*	0.031	0.013*	0.034*	0.011*
N#C/C(=C(O)\C=C\c1ccccc1)c1nc2ccccc2[nH]1	-2	6.6*	.	1	.	0.0058	0.0049	?	0.0076	0.019	0.01
O=C(NC1=NCCS1)c1ccc([N+](=O)[O-])cc1Cl	-2	0.78	-11	-1	3	.	.	.	.	.	.
COc1cc(C(=O)OCC(=O)c2cc(C)n(C)c2C)cc(OC)c1OC	.	6.7*	5	69*	2	0.01	0.0071	0.032	0.0078	0.022	0.01
CCOc1ccc(S(=O)(=O)Nc2cc(SCC(=O)O)c(O)c3ccccc23)cc1	13	.	.	.	.	.	.	.	.	.	.
C=CCn1c(C)cc(C(=O)CSc2nnc(Cc3ccccc3)o2)c1C	8	.	11	-6	2	0.007	0.0062	0.03*	0.0036	0.017*	0.011
C(=N\Nc1nc(-c2ccccc2)cs1)/c1cccnc1	.	-3.6*	33	0	3	0.0056	0.0051	0.025*	0.0072	0.016*	0.01
COC(=O)c1[nH]nc(-c2ccccc2)c1-c1ccccc1	-15	.	.	.	.	.	.	.	.	.	.
CC1CC(=O)c2cnc(Nc3ccccc3)nc2C1 (stereo not given)	.	-0.95	2	1	1	.	.	.	.	.	.
CCN1C/C(=C/c2ccc(N3CCOCC3)cc2)C(=O)/C(=C/c2ccc(N3CCOCC3)cc2)C1	4	-5.4*	14	16	10	0.0036*	0.0016*	0.03*	?	0.0089*	0.011
O=C(COc1ccccc1)Nc1ccc(Cl)cn1	23	0.75	5	2	5	.	.	.	.	.	.
